The record followed here is PubChem BioAssay.

Each structure is given as a SMILES string. Unmarked numbers belong to inactive results. Records with an inconclusive call do not appear. Active and inactive are the calls of the source.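 The calls were made as follows, unless noted: active = viability at or below 27.92% in each of two runs, the all-compound median minus 4 SD; inconclusive = no clear call, values can overlap the other calls; inactive = the rest.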

Test [1] is described as follows: S. cerevisiae growth inhibition in permissive medium (OD615), pilot counter-assay for S. cerevisiae lifespan shortening project, permissive growth control (AID 705;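 active = growth inhibition above 25% in both replicates, a cutoff set 3 SD above the mean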). Particulars: OD615, 24 h, at 10 µM, hits give high values. A digest of the protocol:
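System: S. cerevisiae with engineered DeaD lifespan system / Measured by: absorbance (optical density) at 615 nm / Read-out: reduction in yeast growth (OD615) / Times: 4 h cell pre-growth, 24 h exposure at 30 °C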

Test [2] is described as follows: S. cerevisiae growth inhibition in restrictive medium, OD615, pilot screen, restrictive growth control, yeast lifespan reduction project (AID 706;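 active = growth inhibition above a set limit, 3 SD over mean compound inhibition, in both replicates, cut at about 43% in these data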;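 also: modified DeaD lifespan yeast strain shifted to restrictive glucose medium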). The conditions noted are these: OD615, 48 h, at 10 µM, hits give high values. A digest of the protocol:
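System: Engineered S. cerevisiae DeaD strain | Buffer or medium: Glucose-based CSMM-D restrictive medium | Schedule: 4 h pre-incubation, 48 h exposure at 30 °C | Technique: Optical density at 615 nm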

Test [3] in a line: doxorubicin toxicity protection in MRP-1 cells – H69AR cells, CellTiter-Glo, duplicate, MRP-1 activator project, pilot screen (AID 807;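 active = viability increase at or above a cutoff of the median across tested compounds plus 3 SD, cut at about 8.5% in these data, passing the limit was not always enough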;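 also: compound pretreatment 18-22 h then 72 h combined with doxorubicin; 0% = doxorubicin alone and 100% = vehicle without doxorubicin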). Particulars: H69AR viability with doxorubicin, CellTiter-Glo luminescence; at 10 µM; hits give high values. On the technique in general: In ATP-based viability assays light output follows the ATP content of the culture.
Test [4] is described as follows: viability of HCT116 without oncogenic beta-catenin – human colon tumor cells, pilot screen (AID 823;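 active = cell viability at or below a set limit in both duplicate runs, the limit being the all-compound median minus 4 SD, cut at about 23% in these data, passing the limit was not always enough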;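 also: 0% = wells killed by 20 µM Hyamine and 100% = untreated DMSO cell wells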). The conditions noted are these: HCT116 beta-catenin knockout viability, CellTiter-Glo, 60 h; at 10 µM; hits give low values.
Test [5] is described as follows: viability of PTEN-null HCT116 cells – cell-based, HCT116 clonal line, CellTiter-Glo, pilot screen (AID 824).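 Also: 0% = 20 µM Hyamine control and 100% = vehicle cell control.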 Particulars: HCT116 PTEN-deleted viability, 60 h, at 10 µM, hits give low values.
The nature of test [6]: RAM pathway blockade in budding yeast – dse1pr::URA3 reporter, 5-FOA selection, pilot screen (AID 869;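 active = inhibition over a set limit, the all-compound mean plus 3 SD, in both replicate runs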;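 also: 0% = DMSO wells with no growth and 100% = 10 µM 1-NA-PP1 with full growth; RAM network block rescues cells from 5-FOA so hits raise OD615 growth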). The conditions noted are these: S. cerevisiae dse1pr::URA3 5-FOA growth, OD615, 2 d; at 10 µM; hits give high values; strain carries analog-sensitive mutant Cbk1 kinase.
Test [7] in a line: RAM signaling pathway blockade in yeast – S. cerevisiae, Pdr1DBD-CYC8 efflux-inhibited sensitized strain, primary screen (AID 1298;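 active = RAM network inhibition above 8.4% in each of two replicates, 3 SD over the compound average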;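 also: 0% = DMSO untreated cells without growth and 100% = 10 µM 1-NA-PP1 full growth; higher means more yeast growth rescued from 5-FOA killing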). The conditions noted are these: S. cerevisiae cbk1-as DSE1-URA3 strain, 5-FOA growth OD615, 2 d; at 50 µM; hits give high values.

What is called viability is a read-out of living cells in per cent, often relative to untreated cells. A word on the inhibition: it is the change of the read-out against control, counted positive when it falls. Take `COc1ccc(Cl)cc1NC(=O)C1CSC(c2ccncc2)=N1` (stereo unspecified): the growth inhibition in test [1] was 1.68%; in test [2], -12.2%. Besides, the viability increase in test [3] is -8.24%. In addition, the viability was 65.2% in test [4] and 61.5% in test [5]. Moreover, the inhibition in test [6] is 0.41%. In addition, the RAM network inhibition in test [7] was 5.11%.

As for `CC(=O)/C(C(=N)N1CCN(Cc2ccccc2)CC1)=C(\C)O`, the growth inhibition in test [1] was -12.7%; in test [2] it was -5.25%. In test [3], the viability increase was -0.02%. Moreover, the viability in test [4] was 103%; in test [5], 101%. Besides, the inhibition in test [6] was 2.4%. In addition, the RAM network inhibition in test [7] is 2.85%.

Regarding `Cc1nc(SC(C)C)[nH]c(=O)c1Cc1ccccc1`, the figures for the growth inhibition in test [1] and in test [2] were -14.9% and -4.47%, respectively. In addition, the viability increase in test [3] is -0.89%. Moreover, the figures for the viability in test [4] and in test [5] were 98.4% and 91.8%, respectively. Besides, in test [6], the inhibition is 1.1%. Further, in test [7], the RAM network inhibition was 3.52%.

Regarding `Cc1ccc(S(=O)(=O)N2CCCC(C(=O)O)C2)s1` (stereo unspecified), the growth inhibition was -4.2% in test [1] and -4.86% in test [2]. In test [3], the viability increase was 1.27%. For the same compound, the figures for the viability in test [4] and in test [5] were 97% and 99.6%, respectively. In test [6], the inhibition was 0.59%. Besides, the RAM network inhibition in test [7] is -1.67%.

Take `COc1ccc(Cl)cc1NC(=O)Cn1c(=O)n2nc(C)nc2c2ccccc21`: the values for the growth inhibition in test [1] and in test [2] were -7.69% and 3.31%, respectively. In test [3], the viability increase was -7.15%. For the same compound, the viability is 90.9% in test [4] and 87.8% in test [5]. In addition, the inhibition in test [6] is 0.175%. Moreover, the RAM network inhibition in test [7] was 6.46%.

As for `CC(C)c1cc(N2CCN(C(=O)c3ccco3)CC2)n2c(nc3ccccc32)c1C#N`, the growth inhibition was -3.91% in test [1] and 0.12% in test [2]. Besides, the viability increase in test [3] was -5.67%. The viability is 94.1% in test [4] and 91.6% in test [5]. Also, the inhibition in test [6] is 2.04%. Further, the RAM network inhibition in test [7] was 3.57%.

With `CCOC(=O)N1CCC(NC(=O)c2ccc(CS(=O)(=O)c3ccc(OC)cc3)o2)CC1`, the growth inhibition was 5.7% in test [1] and -8.08% in test [2]. In addition, in test [3], the viability increase was -2.5%. Further, the viability was 104% in test [4] and 94.1% in test [5]. Also, in test [6], the inhibition was 1.96%. Besides, the RAM network inhibition in test [7] was 1.82%.

Turning to `CC(C)CCNC(=O)Cn1cc2c(n1)CCCCC2`, the growth inhibition is 3.78% in test [1] and 2.78% in test [2]. In test [3], the viability increase is -1.8%. Further, the figures for the viability in test [4] and in test [5] were 106% and 100%, respectively. Further, the inhibition in test [6] is 1.82%. In addition, the RAM network inhibition in test [7] was 1.38%.

Take `CN(C)C1NC(=O)c2cc(-c3ccccc3)sc2N1` (stereo unspecified): the growth inhibition is -5.92% in test [1] and -10.2% in test [2]. Besides, in test [3], the viability increase is -0.01%. Moreover, the viability in test [4] is 102%; in test [5] it was 104%. In test [6], the inhibition is 0.135%. Also, the RAM network inhibition in test [7] is 2.33%.

In the case of `CCCCNc1ncnc2c1cnn2-c1ccc(Cl)cc1`, the growth inhibition in test [1] was -7.84%; in test [2], -18.1%. In test [3], the viability increase is -6.6%. The viability was 17.3% (active) in test [4] and 20.4% (active) in test [5]. Also, the inhibition in test [6] was 0.835%. Further, the RAM network inhibition in test [7] is 5.62%.

As to `COc1ccc(Cl)cc1C(=O)NCC(C)C`, the growth inhibition in test [1] was 6.51%; in test [2] it was 8.17%. Moreover, the viability increase in test [3] is -0.38%. In addition, the viability in test [4] is 95.7%; in test [5], 90.4%. In test [6], the inhibition is 2.71%. For the same compound, in test [7], the RAM network inhibition is 4.05%.

As to `C=CCn1c2ccccc2c2nnc(SCN3C(=O)c4ccccc4C3=O)nc21`, the growth inhibition in test [1] is 7.65%; in test [2] it was 48.4% (active). For the same compound, in test [3], the viability increase was -4.7%. Besides, the results for the viability in test [4] and in test [5] were 100% and 93.7%, respectively. In test [6], the inhibition is 3.45%. Further, the RAM network inhibition in test [7] is 4.65%.

As to `O=C1CC(Nc2ccc(N3CCOCC3)cc2)C(=O)N1c1ccccc1F` (stereo unspecified), the growth inhibition in test [1] is 1.41%; in test [2], -5.97%. For the same compound, the viability increase in test [3] was -2.99%. For the same compound, the figures for the viability in test [4] and in test [5] were 110% and 105%, respectively. The inhibition in test [6] was 1.53%. The RAM network inhibition in test [7] was 5.38%.

For `Cc1cc(Cl)ccc1N=Cc1c(O)n(C)c(=O)n(C)c1=O`, the growth inhibition in test [1] was 1.62%; in test [2], 1.2%. In test [3], the viability increase is 2.36%. Besides, the figures for the viability in test [4] and in test [5] were 106% and 105%, respectively. Besides, in test [6], the inhibition was 0.11%. Further, the RAM network inhibition in test [7] was -1.25%.

Take `COC(=O)c1c(-c2ccc(C)cc2)csc1N`: the values for the growth inhibition in test [1] and in test [2] were 1.67% and 0.135%, respectively. Also, in test [3], the viability increase is -3.98%. For the same compound, the viability in test [4] is 75.8%; in test [5], 87.8%. Moreover, in test [6], the inhibition is -0.61%. Further, the RAM network inhibition in test [7] is -1.79%.

With `CCN(CC)C(=O)CSc1ccccc1N`, the growth inhibition is -16.2% in test [1] and -9.23% in test [2]. Also, the viability increase in test [3] is -1.98%. Besides, the viability in test [4] is 89.5%; in test [5], 94.4%. In addition, the inhibition in test [6] was 0.885%. The RAM network inhibition in test [7] was 5.73%.

Take `CCC(C)Sc1nnc(Cc2cc(=O)[nH]c(=O)[nH]2)n1-c1ccc(OC)cc1` (stereo unspecified): the growth inhibition in test [1] was 5.64%; in test [2] it was -6.83%. Besides, the viability increase in test [3] was -0.09%. For the same compound, the results for the viability in test [4] and in test [5] were 104% and 102%, respectively. The inhibition in test [6] was 0.295%. For the same compound, the RAM network inhibition in test [7] is 2.22%.

Regarding `c1ccc(COc2nsnc2N2CCOCC2)cc1`, the growth inhibition in test [1] is 6.21%; in test [2], 13.8%. Moreover, the viability increase in test [3] was -1.67%. Moreover, the values for the viability in test [4] and in test [5] were 107% and 86.5%, respectively. Further, the inhibition in test [6] is 0.145%. The RAM network inhibition in test [7] was 1.41%.
